Publication PMC6088348 (ACS Medicinal Chemistry Letters, 2018)

Key:
[1] = Stability of the linker moiety in aqueous buffers and plasma; format: physicochemical; conditions: relative to the initial α-hydroxyacetonyl ether
[2] = system: tryptase activity in HMC1 cell lysates; test: Inhibition of cellular tryptase activity assessed in HMC1 cell lysates; format: cell-based, human; conditions: read-out: IC50 in HMC1 cellular lysates; lysates of inhibitor-treated HMC1 cells
Summary of the method: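 Tryptase activity measured in lysates of cultured HMC1 human mast cells. IC50 with SEM from nonlinear regression, Hill slope unconstrained.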

SMILES | stability under aqueous conditions [1] | IC50 [2] [nM]
NCc1cccc(C2CCN(C(=O)c3cccc(OCC(O)C4(O)CCC4)c3)CC2)c1 (stereo not shown) [Compound 1b] | – | 8400
CC(C)(O)C(O)C(=O)Nc1cccc(C(=O)N2CCC(c3cccc(CN)c3)CC2)c1 (stereo not shown) [Compound 3b] | – | 13300

Compounds with a lower IC50 [2], results first:

stability under aqueous conditions [1] | IC50 [2] [nM] | SMILES
improved stability | 454 | NCc1cccc(C2CCN(C(=O)c3cccc(OCC(=O)C4(O)CCC4)c3)CC2)c1 [Compound 1a]
improved stability | 314 | NCc1cccc(C2CCN(C(=O)c3cccc(NC(=O)C(=O)C4(O)CCC4)c3)CC2)c1 [Compound 2a]
– | 113 | CC(C)(O)C(=O)C(=O)Nc1cccc(C(=O)N2CCC(c3cccc(CN)c3)CC2)c1 [Compound 3a]
